Data taken from ChEMBL document CHEMBL1157043, “An eco-friendly synthesis and antimicrobial activities of dihydro-2H-benzo- and naphtho-1,3-oxazine derivatives” (Eur J Med Chem, 2010).
Converted amounts (≈) assume the structure as drawn.

Key:
Candida parapsilosis = experiment: Antimicrobial activity against Candida parapsilosis ATCC 22019 after 24 hrs; type: functional; settings: Lodderomyces parapsilosis, ATCC 22019, 24 h
Outline: (§1)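 Broth microdilution per NCCLS guidelines in MOPS-buffered RPMI 1640. Starting inoculum was 1-5 × 10^3 cfu/mL, and plates were incubated at 35 °C. MIC was read spectrophotometrically at 492 nm after 24–48 h for yeasts and 72–96 h for mycelial fungi.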

Staphylococcus aureus = experiment: Antimicrobial activity against Staphylococcus aureus after 24 hrs; type: functional
Outline: (§2)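 NCCLS microdilution in Mueller Hinton broth. Strains were grown 24 h on nutrient agar at 37 °C, suspended at about 1.0–2.0 × 10^7 cells/mL (McFarland-matched) in saline with 0.05% Tween 20, then diluted 100 µL into 10 mL medium. Compounds were taken from a 1 mg/mL DMSO stock as twofold dilutions, top final 50 µg/mL. Incubation was 35 °C in a moist, dark chamber, and MIC was read spectrophotometrically at 24 h.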

Sporothrix schenckii = experiment: Antimicrobial activity against Sporothrix schenckii after 24 hrs; type: functional; outline: as §1
Escherichia coli = experiment: Antimicrobial activity against Escherichia coli after 24 hrs; type: functional; outline: as §2
Aspergillus fumigatus = experiment: Antimicrobial activity against Aspergillus fumigatus after 72 to 96 hrs
[1] = tested on: Trichophyton mentagrophytes; experiment: Antimicrobial activity against Trichophyton mentagrophytes after 72 to 96 hrs
Pseudomonas aeruginosa = experiment: Antimicrobial activity against Pseudomonas aeruginosa after 24 hrs; type: functional; outline: as §2
Candida albicans = experiment: Antimicrobial activity against Candida albicans after 24 hrs; type: functional; outline: as §1
Klebsiella pneumoniae = experiment: Antimicrobial activity against Klebsiella pneumoniae after 24 hrs; type: functional; outline: as §2
Cryptococcus neoformans = experiment: Antimicrobial activity against Cryptococcus neoformans after 24 hrs; type: functional; outline: as §1

Compound | MIC (Candida parapsilosis) [µg/mL] | MIC (Staphylococcus aureus) [µg/mL] | MIC (Sporothrix schenckii) [µg/mL] | MIC (Escherichia coli) [µg/mL] | MIC (Aspergillus fumigatus) [µg/mL] | MIC [1] [µg/mL] | MIC (Pseudomonas aeruginosa) [µg/mL] | MIC (Candida albicans) [µg/mL] | MIC (Klebsiella pneumoniae) [µg/mL] | MIC (Cryptococcus neoformans) [µg/mL]
c1ccc(N2COc3ccccc3C2)cc1 | 50 (≈ 237 µM) | > 50 | 25 (≈ 118 µM) | 50 (≈ 237 µM) | 50 (≈ 237 µM) | 25 (≈ 118 µM) | > 50 | > 50 | > 50 | > 50
Brc1ccc(N2COc3ccc4ccccc4c3C2)cc1 | > 50 | > 50 | 50 (≈ 147 µM) | > 50 | > 50 | 50 (≈ 147 µM) | 50 (≈ 147 µM) | > 50 | > 50 | 50 (≈ 147 µM)
Clc1ccc2c(c1)CN(c1ccccc1)CO2 | 50 (≈ 203 µM) | 25 (≈ 102 µM) | 6.25 (≈ 25.4 µM) | 12.5 (≈ 50.9 µM) | 25 (≈ 102 µM) | 12.5 (≈ 50.9 µM) | > 50 | 50 (≈ 203 µM) | 50 (≈ 203 µM) | 50 (≈ 203 µM)
c1ccc(N2COc3c(ccc4ccccc34)C2)cc1 | > 50 | > 50 | > 50 | > 50 | > 50 | > 50 | > 50 | > 50 | > 50 | > 50
CCCCN1COc2ccccc2C1 | > 50 | > 50 | 50 (≈ 261 µM) | 50 (≈ 261 µM) | > 50 | 50 (≈ 261 µM) | > 50 | > 50 | > 50 | > 50
Cc1ccc2c(c1)CN(c1ccccc1)CO2 | 50 (≈ 222 µM) | 50 (≈ 222 µM) | 12.5 (≈ 55.5 µM) | 25 (≈ 111 µM) | 50 (≈ 222 µM) | 25 (≈ 111 µM) | > 50 | > 50 | 50 (≈ 222 µM) | > 50
GENTAMICIN |  | 0.39 |  | 0.78 |  |  | 0.78 |  | 0.78 | 
c1ccc(CN2COc3ccc4ccccc4c3C2)cc1 | > 50 | > 50 | 50 (≈ 182 µM) | > 50 | > 50 | 50 (≈ 182 µM) | > 50 | > 50 | > 50 | > 50
Clc1cc(Cl)c(N2COc3ccc4ccccc4c3C2)c(Cl)c1 | > 50 | > 50 | > 50 | > 50 | > 50 | 50 (≈ 137 µM) | > 50 | > 50 | > 50 | > 50
Cc1cccc2c1OCN(c1ccccc1)C2 | 50 (≈ 222 µM) | 50 (≈ 222 µM) | 25 (≈ 111 µM) | 25 (≈ 111 µM) | 50 (≈ 222 µM) | 25 (≈ 111 µM) | > 50 | 50 (≈ 222 µM) | > 50 | > 50
c1ccc2c(c1)CN(C1CCCCC1)CO2 | > 50 | > 50 | > 50 | > 50 | > 50 | 50 (≈ 230 µM) | > 50 | > 50 | > 50 | > 50
Cc1ccc2c(c1)CN(c1ccccc1Cl)CO2 | 50 (≈ 193 µM) | > 50 | 12.5 (≈ 48.1 µM) | 50 (≈ 193 µM) | 50 (≈ 193 µM) | 12.5 (≈ 48.1 µM) | 50 (≈ 193 µM) | 50 (≈ 193 µM) | > 50 | 25 (≈ 96.3 µM)
Clc1ccc(Cl)c(N2COc3ccc4ccccc4c3C2)c1 | > 50 | > 50 | > 50 | 50 (≈ 151 µM) | > 50 | 50 (≈ 151 µM) | > 50 | > 50 | > 50 | > 50
Clc1ccc(N2COc3ccc4ccccc4c3C2)cc1 | > 50 | > 50 | 50 (≈ 169 µM) | > 50 | > 50 | 25 (≈ 84.5 µM) | 50 (≈ 169 µM) | > 50 | 50 (≈ 169 µM) | 50 (≈ 169 µM)
c1ccc(N2COc3ccc4ccccc4c3C2)cc1 | > 50 | > 50 | 25 (≈ 95.7 µM) | 50 (≈ 191 µM) | > 50 | > 50 | 50 (≈ 191 µM) | 50 (≈ 191 µM) | > 50 | > 50
